Results on 24 compounds are retold here after ChEMBL document CHEMBL1125131, “Long-acting dihydropyridine calcium antagonists. 4. Synthesis and structure-activity relationships for a series of basic and nonbasic derivatives of 2-[(2-aminoethoxy)methyl]-1,4-dihydropyridine calcium antagonists” (J Med Chem, 1990).

For one data set, the species on record is Cavia porcellus. In words: Negative logarithm of the concentration required to depress contraction in the Langendorff perfused guinea pig heart by 25%. In kind it is functional.
The species named for the next data set is Rattus norvegicus. Nature of the data set: Concentration required to block [Ca2+] induced contraction of K+ depolarized rat aorta by 50%. In kind it is functional.
Data set [1] can be described thus: Selectivity index, inhibition of [Ca2+] induced contraction of K+ depolarized rat aorta (IC50) to inhibition of contraction of guinea pig heart (IC25). In kind it is functional, Cavia porcellus.
The species named for data set [2] is Canis familiaris. In words: Duration of time taken for the compound for % decrease in coronary vasodilator activity. In kind it is functional, Canis lupus familiaris. The gist of the method:
(§1)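 Anesthetized beagle dogs were catheterized to record blood pressure and left ventricular pressure and to give compound intravenously, as one single dose for duration of action. Coronary blood flow was measured by hydrogen clearance with platinum electrodes in the coronary sinus and femoral artery, and cardiac output by thermodilution. Coronary vascular resistance was derived from these measurements.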

The subject of data set [3] is Canis familiaris. Nature of the data set: The compound was tested for % decrease in coronary vasodilator activity in anesthetized dogs following intravenous administration. Type of data set: functional, Canis lupus familiaris. The gist of the method: as §1
The species named for data set [4] is Canis familiaris. Nature of the data set: Duration of time taken for percent decrease in coronary vasodilator activity. Type of data set: functional, Canis lupus familiaris. The gist of the method:
as §1

Data set [5] relates to Canis familiaris. In words: Percent decrease in coronary vasodilator activity in anesthetized dogs following intravenous administration was determined. Type of data set: functional, Canis lupus familiaris. The gist of the method:
as §1

Data set [6] can be described thus: Plasma clearance in dogs after intravenous administration. In kind it is ADME, organism-based, Canis lupus familiaris. As to conditions: dog.
Data set [7] can be described thus: Plasma half-life in dog after intravenous administration. In kind it is ADME, organism-based, Canis lupus familiaris.
Data set [8] in a line: Volume of distribution in dog after intravenous administration. In kind it is ADME, organism-based, Canis lupus familiaris. To be noted: in vivo, read-out: Volume of distribution.

As for `CCO/C(O)=C1\C(COCCNC(=O)c2cccnc2)=NC(C)=C(C(=O)OC)C1c1ccccc1Cl` (stereo not given), the pIC25 in the data set listed under Cavia porcellus stood at 7.6. The compound also had a 50% inhibitory concentration (IC50) in the data set filed under Rattus norvegicus of 15.8 nM. Further, the Selectivity index in [1] was determined as 1.6.
Take `CCO/C(O)=C1\C(COCCN(C)/C(=N/C)NC#N)=NC(C)=C(C(=O)OC)C1c1ccccc1Cl` (stereo not given): the pIC25 in the data set listed under Cavia porcellus is listed as 6.6. Besides, the concentration for half-maximal inhibition (IC50) in the data set filed under Rattus norvegicus was 25.1 nM. In [1], the Selectivity index is recorded as 10.
For `CCO/C(O)=C1\C(COCCNCC(=O)NCCN)=NC(C)=C(C(=O)OC)C1c1ccccc1Cl` (stereo not given), in that order: 7, 100 nM and 1.
The matching figures for `CCO/C(O)=C1\C(COCC/N=C(\NC#N)NCCN(C)C)=NC(C)=C(C(=O)OC)C1c1ccccc1Cl` (stereo not given): 6.8, 50.1 nM and 3.
For `CCO/C(O)=C1\C(COCCNC(=O)c2cnccn2)=NC(C)=C(C(=O)OC)C1c1ccccc1Cl` (stereo not given), in that order: 7.5, 39.8 nM and 0.8.
For the compound `CCO/C(O)=C1\C(COCCNS(N)(=O)=O)=NC(C)=C(C(=O)OC)C1c1ccccc1Cl` (stereo not given), the pIC25 in the data set filed under Cavia porcellus came out at 7.1. In the data set listed under Rattus norvegicus, half-maximal inhibition (IC50) required 7.94 nM. The compound further had a Selectivity index in data set [1] of 10.
`CCO/C(O)=C1\C(COCCNC(=O)c2ccc(O)nc2)=NC(C)=C(C(=O)OC)C1c1ccccc1Cl` (stereo not given): the pIC25 in the data set listed under Cavia porcellus was found to be 7. In the data set filed under Rattus norvegicus, the IC50 is 6.31 nM. The compound further came in with a Selectivity index in data set [1] of 16.
`CCO/C(O)=C1\C(COCCNC(C)=O)=NC(C)=C(C(=O)OC)C1c1ccccc1Cl` (stereo not given) showed a pIC25 in the data set listed under Cavia porcellus of 7.6. In the data set filed under Rattus norvegicus, the concentration for half-maximal inhibition (IC50) was 15.8 nM. The Selectivity index in data set [1] amounted to 1.6.
Compound `CCO/C(O)=C1\C(COCCNCC(=O)NC)=NC(C)=C(C(=O)OC)C1c1ccccc1Cl` (stereo not given) returned a pIC25 in the data set listed under Cavia porcellus of 6.9. Besides, in the data set filed under Rattus norvegicus, the IC50 was 25.1 nM. Further, the Selectivity index in [1] is 5.
For `CCO/C(O)=C1\C(COCCNCC(=O)NCCOC)=NC(C)=C(C(=O)OC)C1c1ccccc1Cl` (stereo not given), in that order: 7.5, 5.01 nM and 6.
In the data set listed under Canis familiaris [2], `CCO/C(O)=C1\C(COCCNC(C)(C)C(N)=O)=NC(C)=C(C(=O)OC)C1c1ccccc1Cl` (stereo not given) came in with a Duration of action of 210 min. This compound showed a Decrease in the data set on Canis familiaris [3] of 85%. In addition, the pIC25 in the data set listed under Cavia porcellus came out at 7.6. The IC50 in the data set filed under Rattus norvegicus is 3.16 nM. For the same compound, the Selectivity index in data set [1] turned out to be 8.
For `CCOC(=O)CNC(=O)NCCOCC1=C(C(=O)OCC)C(c2ccccc2Cl)/C(=C(\O)OC)C(C)=N1` (stereo not given), in that order: 15 min, 61%, 7, 10 nM and 10.
In the data set listed under Cavia porcellus, `CCO/C(O)=C1\C(COCCNC(=O)Nc2ccnc(O)n2)=NC(C)=C(C(=O)OC)C1c1ccccc1Cl` (stereo not given) returned a pIC25 of 7.7. Also, the midpoint of inhibition in the data set filed under Rattus norvegicus, the IC50, lay at 158 nM. In addition, the Selectivity index in data set [1] stood at 0.1.
For `CCO/C(O)=C1\C(COCCNC(=O)NCCN)=NC(C)=C(C(=O)OC)C1c1ccccc1Cl.O=C(O)/C=C\C(=O)O` (stereo not given), in that order: 7.1, 50.1 nM and 1.6.
In turn, `CCO/C(O)=C1\C(COCCNC(C)C(N)=O)=NC(C)=C(C(=O)OC)C1c1ccccc1Cl` (stereo not given) displayed a Duration of action in the data set filed under Canis familiaris [2] of 150 min. The same compound showed a Decrease in the data set on Canis familiaris [3] of 73%. Moreover, in the data set listed under Cavia porcellus, the pIC25 came out at 7.2. The IC50 in the data set listed under Rattus norvegicus is 10 nM. The compound also gave a Selectivity index in data set [1] of 6.
In turn, `CCO/C(O)=C1\C(COCCN(C)C(=O)NC)=NC(C)=C(C(=O)OC)C1c1ccccc1Cl` (stereo not given) registered a Duration of action in the data set filed under Canis familiaris [4] of 15 min. For the same compound, in the data set with Canis familiaris [5], the Decrease stood at 68%. Besides, the pIC25 in the data set filed under Cavia porcellus came to 7. For the same compound, the half-maximal inhibitory concentration (IC50) in the data set listed under Rattus norvegicus was 20 nM. The Selectivity index in [1] was 5.
In the case of `CCO/C(O)=C1\C(COCCNC(=O)NC)=NC(C)=C(C(=O)OC)C1c1ccccc1Cl` (stereo not given), in the data set listed under Cavia porcellus, the pIC25 is 7.6. 3.16 nM corresponded to half-maximal inhibition in the data set listed under Rattus norvegicus (IC50). In addition, in data set [1], the Selectivity index stood at 13.
For `CCO/C(O)=C1\C(COCCN(CC(N)=O)CC(N)=O)=NC(C)=C(C(=O)OC)C1c1ccccc1Cl` (stereo not given), in that order: 6, 63.1 nM and 16.
Turning to `CCO/C(O)=C1\C(COCCNC(=O)NCCN2CCNC2=O)=NC(C)=C(C(=O)OC)C1c1ccccc1Cl` (stereo not given), the pIC25 in the data set listed under Cavia porcellus is listed as 6.2. Moreover, the IC50 in the data set filed under Rattus norvegicus was 15.8 nM. In data set [1], this compound had a Selectivity index of 40.
The matching figures for `CCO/C(O)=C1\C(COCC/N=C(/NC)NC#N)=NC(C)=C(C(=O)OC)C1c1ccccc1Cl` (stereo not given): 7.5, 6.31 nM and 5.
`CCO/C(O)=C1\C(COCCNCC(N)=O)=NC(C)=C(C(=O)OC)C1c1ccccc1Cl` (stereo not given): in data set [6], the clearance came to 7 mL/min/kg. In data set [7], the half-life was 4.7 h. Further, the Vd in data set [8] amounted to 3 L/kg. The compound also yielded a Duration of action in the data set filed under Canis familiaris [2] of over 300 min. Moreover, the Decrease in the data set with Canis familiaris [3] stood at 88%. The compound also gave a pIC25 in the data set listed under Cavia porcellus of 7.1. The IC50 in the data set listed under Rattus norvegicus is 3.98 nM. The same compound yielded a Selectivity index in [1] of 20.
`CCO/C(O)=C1\C(COCCNC(=O)NCC(N)=O)=NC(C)=C(C(=O)OC)C1c1ccccc1Cl` (stereo not given) came in with a pIC25 in the data set listed under Cavia porcellus of 6.4. Further, it took 20 nM to reach half-maximal inhibition in the data set filed under Rattus norvegicus (IC50). Besides, the Selectivity index in data set [1] came out at 20.
Turning to `CCO/C(O)=C1\C(COCCN(C)S(N)(=O)=O)=NC(C)=C(C(=O)OC)C1c1ccccc1Cl` (stereo not given), the pIC25 in the data set filed under Cavia porcellus turned out to be 6.7. In the data set listed under Rattus norvegicus, 25.1 nM corresponded to half-maximal inhibition (IC50). Besides, the Selectivity index in data set [1] worked out at 8.
As to `COC(=O)C1=C(C)NC(C)=C(C(=O)OC)C1c1ccccc1[N+](=O)[O-]` [NIFEDIPINE], the Duration of action in the data set filed under Canis familiaris [2] amounted to 36 min. In the data set on Canis familiaris [3], this compound registered a Decrease of 77%. The pIC25 in the data set listed under Cavia porcellus came out at 7.5.
